In ChEMBL document CHEMBL4028805, “Phenylthiazole Antibacterial Agents Targeting Cell Wall Synthesis Exhibit Potent Activity in Vitro and in Vivo against Vancomycin-Resistant Enterococci” (J Med Chem, 2017):
Calls of active or inactive are those of the source. The rule behind the calls is not given here.

Tests used:
[1] = system: Bacillus subtilis; test: Antibacterial activity against Bacillus subtilis assessed as cell lysis at 5 times MIC after 30 mins by sytox green staining-based deconvolution microscopic analysis; format: functional
Summary of the method: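 B. subtilis grown in LB at 37 °C to OD600 ~0.2 and treated, with or without MSM for osmotic stabilization, for 30 min or 2 h. Stained with FM 4-64 (1 μg/mL), DAPI (1 μg/mL) and SYTOX Green (1 μg/mL) to score permeability. Examined by deconvolution and phase-contrast microscopy.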

[2] = system: Enterococcus faecalis; test: Synergistic antimicrobial activity against Enterococcus faecalis ATCC 51299 after 20 hrs in presence of ampicillin by checkerboard assay; format: functional
Summary of the method: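 Checkerboard in TSB with a starting inoculum of 1×10^5 CFU/mL. Compound and antibiotic diluted from 2× or 4× MIC along perpendicular axes. Incubated 20 h at 37 °C. ΣFIC calculated: ≤0.5 synergy, >0.5 to <2 additive, 2–4 indifference, >4 antagonism.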

[3] = system: Enterobacter cloacae; test: Antibacterial activity against Enterobacter cloacae BAA-1154 after 18 to 22 hrs in presence of 1/4 times MIC colistin by broth microdilution method; format: functional
Summary of the method: (§1)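 Broth microdilution per CLSI guidelines. Gram-negatives grown in TSB. Each strain tested alone and again with colistin at ¼ × MIC to permeabilize the outer membrane. Plates incubated at 37 °C for 18–22 h. MIC read as the lowest concentration showing no visible growth.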

[4] = biological target: T1, Farnesyl pyrophosphate synthase (Homo sapiens, UniProt P14324); test: Inhibition of human FPPS
T1 sequence (P14324 whole entry): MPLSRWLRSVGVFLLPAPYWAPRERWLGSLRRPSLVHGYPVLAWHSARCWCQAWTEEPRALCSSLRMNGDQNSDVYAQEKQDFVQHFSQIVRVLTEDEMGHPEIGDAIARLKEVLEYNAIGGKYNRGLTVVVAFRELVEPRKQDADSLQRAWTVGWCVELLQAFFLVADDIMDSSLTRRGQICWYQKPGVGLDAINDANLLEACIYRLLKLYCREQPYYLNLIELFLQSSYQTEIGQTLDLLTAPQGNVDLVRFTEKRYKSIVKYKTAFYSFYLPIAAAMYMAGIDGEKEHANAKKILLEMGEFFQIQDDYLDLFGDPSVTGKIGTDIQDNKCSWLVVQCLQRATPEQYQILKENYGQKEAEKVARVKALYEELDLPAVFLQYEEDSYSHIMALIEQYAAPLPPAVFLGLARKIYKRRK

[5] = system: Enterococcus faecalis; test: Potentiation of vancomycin-induced antibacterial activity against Enterococcus faecalis HM-201 assessed as fold reduction in vancomycin MIC preincubated for 30 mins followed by vancomycin addition measured after 18 to 21 hrs; format: functional
Summary of the method: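 VRE suspensions at 5×10^5 CFU/mL preincubated with compound at ½ × MIC for 30 min at room temperature. […] Fold reduction calculated as vancomycin MIC alone over MIC in combination.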

[6] = system: Enterococcus faecium; test: Potentiation of gentamicin-induced antibacterial activity against Enterococcus faecium ATCC 700221 assessed as gentamicin MIC preincubated for 30 mins followed by gentamicin addition measured after 18 to 21 hrs; format: functional
Summary of the method: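 Enterococcal suspensions at 5×10^5 CFU/mL preincubated with compound at ½ × MIC for 30 min at room temperature.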

[7] = system: Acinetobacter baumannii; test: Antibacterial activity against Acinetobacter baumanii ATCC 19606 after 18 to 22 hrs in presence of 1/4 times MIC colistin by broth microdilution method; format: functional; settings: ATCC 19606 = CIP 70.34 = JCM 6841; summary of the method: as §1
[8] = system: Enterococcus faecalis; test: Antibacterial activity against vancomycin-resistant Enterococcus faecalis HM-201 infected in Caenorhabditis elegans AU37 assessed as reduction in bacterial burden at 20 ug/ml after 18 hrs by CFU-based […] analysis relative to control; format: functional; parameters: scale not given: the % may be the effect or the level left
Summary of the method: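 C. elegans AU37 adults infected on an E. faecalis HM-201 lawn for 2 h, washed in M9, 20–25 worms per well. Treated in triplicate with 20 μg/mL, with water as negative control. Worms washed, lysed with silicon carbide by vortexing, diluted serially and plated on TSA with 50 μg/mL gentamicin. CFU counted after 18 h at 37 °C and expressed as % reduction versus untreated worms.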

## CCCCc1ccc(-c2nc(C)c(/C(C)=N/NC(=N)N)s2)cc1
[1]
  Activity: 95%
[2]
  fractional inhibitory concentration index (FICI): 3
[3]
  MIC: 1 µg/mL
[4]
  inhibition (INH): Not Active
[5]
  Activity: inactive
[6]
  Activity: inactive
[7]
  MIC: 1 µg/mL
[8]
  Activity: 89%
